The nature of data set [1]: Short-term stability in mouse tissue homogenates. The class given is in vitro ADME. Summed up:
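Blank homogenate made by homogenising the whole organ in ice-cold 2% (w/v) BSA in water. Medium QC (100 ng/ml) prepared by diluting high-QC plasma into the homogenate. Held 5 h at room temperature (n = 4), then acetonitrile protein precipitation with internal standard and LC–MS/MS quantification. Peak-area ratios were read from a 1/x²-weighted calibration line.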

The nature of data set [2]: Stability of methanolic stock solutions. The class given is physicochemical. Particulars: 1.5 months at −30°C, methanol. Summed up: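 Single-analyte stocks (0.5 mg/ml in methanol, made from 300–500 µg of weighed solid) stored 1.5 months at −30°C, then reanalysed by LC–MS/MS.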
Data set [3] is described as follows: Pilot pharmacokinetic and tissue distribution study in mice after oral EAI045. The class given is in vivo, mouse (FVB/NRj wild-type, female). Summed up:
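Five female FVB/NRj mice, 10–15 weeks old, fasted 3 h, then given one 20 mg/kg oral gavage dose. Vehicle: DMSO stock at 4 mg/ml, diluted with polysorbate 80–ethanol (1:1) and 5% glucose to 2 mg/ml. Tail-vein blood taken at 5, 15, 30 min, 1 and 2 h. At 4 h, cardiac puncture under isoflurane, then organs homogenised in 2% BSA. Cmax/Tmax observed; AUC0–t by trapezoidal rule; CL/F = dose/AUC0–t; mean ± SD.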

Data set [4] can be described thus: Stability in mouse plasma QC samples. In kind it is in vitro ADME. In short, it runs like this:
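Pooled female mouse lithium–heparin plasma QCs at high (1,500 ng/ml) and low (6 ng/ml) levels, as 10 µl portions (n = 4). Three conditions: room temperature for 5 and 24 h; three freeze–thaw cycles (1 h thaw at room temperature, 1 day at −30°C); and 1.5 months at −30°C. Quantified by LC–MS/MS after acetonitrile precipitation.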

The mark [5] stands for this setting: female, FVB/NRj, mouse, plasma, po, 20 mg/kg.

The structures appear in SMILES notation.

A word on the AUC(0-t): it is the area under the concentration-time curve up to a stated or last time point. Low readings indicate less exposure, high ones more exposure. By Cmax is commonly meant the maximum level reached in the sampled fluid or tissue. The Tmax is the time at which the peak concentration occurs. Broadly, the half-life is how long it takes for the measured level to halve. A low value points to rapid decline. In data set [1] (SIWC homogenate), `O=C(O)C(c1cc(F)ccc1O)N1Cc2ccccc2C1=O` (stereo not drawn) [PIA, (5‐fluoro‐2‐hydroxyphenyl)(1‐oxo‐1,3‐dihydro‐2H‐isoindol‐2‐yl)acetic acid] yielded a recovery at 5 h, 100 ng/ml of 104 ± 3.4%. The recovery at 5 h, 100 ng/ml in data set [1] (brain homogenate) worked out at 99.7 ± 5.1%. The compound further gave a recovery at 5 h, 100 ng/ml in data set [1] (kidney homogenate) of 99.4 ± 2.4%. Also, the recovery at 5 h, 100 ng/ml in data set [1] (liver homogenate) was 114 ± 10.9%. The same compound yielded a recovery at 5 h, 100 ng/ml in data set [1] (lung homogenate) of 107 ± 2%. The same compound gave a recovery at 5 h, 100 ng/ml in data set [1] (spleen homogenate) of 107 ± 7.6%. For the same compound, in data set [2], the “recovery of methanolic stock solution” value was 98.3%. This compound also showed a concentration at 4 h in data set [3] (female, FVB/NRj, mouse, brain, po, 20 mg/kg) of 9.8 ng/g. The same compound gave a concentration at 4 h in data set [3] (female, FVB/NRj, mouse, kidney, po, 20 mg/kg) of 30.8 ng/mL. Further, in data set [3] (setting [5]), the AUC(0-t) amounted to 1870 ng·h/mL, the Cmax is 1520 ng/mL, the Tmax is 15 to 30 min and the half-life was 70.2 ± 12.6 min. In addition, the “metabolite level compared with EAI045 (ratio)” value in data set [3] (pilot study, SIWC) is listed as “ca. 5%”. Further, the “metabolite level compared with EAI045” value in data set [3] (pilot study, all matrices except SIWC) was “higher than 10%”. The “plasma concentration (chromatogram sample)” value in data set [3] (plasma sample from a single mouse, oral 20 mg/kg EAI045) came to 133 ng/mL. Besides, the “time by which PIA was more abundant in plasma than the parent drug” value in data set [3] (plasma, oral 20 mg/kg EAI045, mice) is recorded as at most 15 min. In data set [3] (small intestine with contents, 4 h after oral 20 mg/kg EAI045, mice, data not shown), the “absolute amount retrieved from SIWC” value is reported as ~ 0.074 % of the EAI045 dose. In data set [4], this compound yielded a recovery at 1.5 months, 6 ng/ml of 110 ± 9.6%; a recovery at 1.5 months, 1500 ng/ml of 90.8 ± 2.4%; a recovery at 5 h, 6 ng/ml of 93.3 ± 1.8%; a recovery at 5 h, 1500 ng/ml of 102 ± 4.1%. In data set [4], this compound had a recovery at 24 h, 6 ng/ml of 101 ± 8.3% and a recovery at 24 h, 1500 ng/ml of 100 ± 6.2%.
